Measurements published in the EternaBench riboswitch data.

Test system: MS2 coat protein
Experiment: apparent Kd, MS2 coat protein; higher = weaker binding; RNA-MaP array; FMN 200 µM where present
How it was run: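 Stalled E. coli RNA polymerase transcribed the designs on Illumina sequencing-chip clusters. SNAP-549-labelled MS2 coat protein was titrated from 0.7 or 1.5 nM, doubling to 3 µM, without and then with constant ligand, in 100 mM Tris-HCl pH 7.5, 80 mM KCl, 4 mM MgCl2, BSA, DTT, yeast tRNA and Tween-20. Per-cluster binding curves were fitted to green signal normalised to red-channel RNA signal and control-cluster median Fmax. The apparent Kd is the median of the filtered fits.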

[1] = designed as: OFF switch for flavin mononucleotide, no ligand
[2] = ligand present: flavin mononucleotide, designed as: OFF switch for flavin mononucleotide
[3] = designed as: ON switch for flavin mononucleotide, no ligand
[4] = ligand present: flavin mononucleotide, designed as: ON switch for flavin mononucleotide

Row | Sequence | apparent Kd [1] | apparent Kd [2] | apparent Kd [3] | apparent Kd [4]
1 | CAGAGUAAAGGAUAUACAUGAGGAUCACCCAUGUUUAGACCGACGACACGUCCUAGUUGUAGAAGGUUAUUUUG | 82.2 nM | 68.7 nM | – | –
2 | GGUGUAUAUGAGAAGGCGAUCAUGAAACAUGAUCGAGGAUAUCAUGUAAACAUGAGGAUCACCCAUGUAUGGGAAUAUUGCACC | – | – | 133 nM | 15 nM
3 | CGCUUUAUAUAUUUGGCAAGAAUCAGAAGGCGUUACAUGAGGAUCACCCAUGUUUUGUAUAGUAACGAGGAUAUGAUAUGAGCG | 14.6 nM | 14.8 nM | – | –
4 | AAUUAUAUACAGAAGGAGUUAUUUAGAGGAUUACUAGGAUAUGUUCACAUGAGGAUCACCCAUGUCAUAUUGGGAUUUAUUAUU | 18 nM | 24 nM | – | –
5 | CAAAUUUGGUAAGGAUAUCCCACAUUAUUCUGACCCGUGCAAGCUACAUGAGGAUCACCCAUGUGGGAGAAGGUGCGUUAAAGA | 63 nM | 79 nM | – | –
6 | CUCUUGUGAGGAUAUCAGGUGUGCUAGCGUACUGGUACAUCUGAGAAGGCACAUGAGGAUCACCCAUGUUUCUA | 148 nM | 23.2 nM | – | –
7 | CGAUGUUAUGUCAGGAUAUGCGUUGCGAAAGCAAUGUAGAAGGGACAUGAGGAUCACCCAUGUGCUAACCAUCG | 18.7 nM | 51.1 nM | – | –
8 | UGGUACGAGGGAGGAUAUGGGAAGAUACAUGAGGAUCACCCAUGUUUAAGAAUGCCGAGAGGCAACUAGAAGGCCCUAGUACCU | – | – | 583 nM | 21.9 nM
9 | AUAUUUAUUUAGAAGGACAUGAGGAUCACCCAUGUCGCUGGGCCCGGGAAACCGGGCCCGGCCAUGUAGGAUAUAGAUAGAUAU | 8.53 nM | 9.17 nM | – | –
10 | UUGUUCUGAGGAUAUACAUGAGGAUCACCCAUGUGUUUCAGCUAGGAGACUAGCGAAAGUAGAAGGCUGUUCUC | 16.7 nM | 17.9 nM | – | –
11 | CUUAAAGACGAGAAGGCUGAUUUGACAUGAGCGUCAGCCGUGUAACAUGAGGAUCACCCAUGUGCGGAGGAUAUUGAUCUUGAG | – | – | 12.3 nM | 13.9 nM
12 | AAAACAUGAGGAUCACCCAUGUAUAGAGCGGUUAAUAAAGGUGAGGAUAUACUAAAUUUUAUAUAGUAGAAGGCACUGGGUACU | – | – | 26.7 nM | 30.5 nM
13 | AAAGUGUCAGGAUAUGCGAAGGCAUCUGACAGAUGAGGAUCGCAGAAGGGACAUGAGGAUCACCCAUGUAAAAA | 45.2 nM | 122 nM | – | –
14 | UUGGCGCGAUCCUGGGUCUCACAUGAGGAUCACCCAUGUAGAGAGGAUAUGCAUAGGGCCCAAUGGCAGAAGGCUCUACAUGAG | 91.4 nM | 57.2 nM | – | –
15 | AAGGAUAGAGGAUAUACAUAGAUACAGAUUCAUGUAGUCCUACAUGAGGAUCACCCAUGUAGAAGGCUAUCCUA | 15.6 nM | 83.8 nM | – | –
16 | UGUCCAUAGCAGAAGGACAUGAGGAUCACCCAUGUAAUCAUACAAAUACAUGUAGGAUAUGCUAUGGACUAAGAGCGAAAGCUC | 8.28 nM | 19.1 nM | – | –
17 | GGAUCAUAUGUUAGGAUAUGCUGGACCUUGGUUCAGCAGAAGGGACAUGAGGAUCACCCAUGUCAUGUCGAUCC | 21 nM | 22.3 nM | – | –
18 | GCGUUUUAUGCAGGAUAUUGUAAUUUAUUACUACAAGAAGGGCAAUACAUGAGGAUCACCCAUGUCAGCAUGGUAUUAAAGUUC | 37.6 nM | 42.8 nM | – | –
19 | CACCAGCGAGGAUAUACACGUGGUCUCCACUCCCGGUGGUAACAUGAGGAUCACCCAUGUAGAAGGCGCAACAU | 42 nM | 220 nM | – | –
20 | GCAGCUCCUGACAUGAGGAUCACCCAUGUUUAAUUAUUAAAUCAGGAUAUCCUUUCGAAACGAAAGGAGAAGGGAUAAGCUGCU | – | – | 4.81 nM | 4.94 nM
21 | GUAGCAUACCGAGGAUAUUCAGAUAAUAAAUAAACAUGAGGAUCACCCAUGUGGCGAAAGCCUAGGGAGAAGGCGGAAUGCUAC | – | – | 77 nM | 20.6 nM
22 | AUCAGGUCGUCAGGAUAUACGUCACUGCGUCAGCAGUGUGGUAAGAUCACAUGAGGAUCACCCAUGUAGAAGGGACGAGCUGAU | 13.2 nM | 311 nM | – | –
23 | CUGUUCCGUGUAGGAUAUGCAUAUUCUCAUUAUGCAGAAGGACAUGAGGAUCACCCAUGUAUGUUAUUAUCAUAUGUUACAUGU | 37.5 nM | 321 nM | – | –
24 | AGUUAAUAUCGAGGAUAUGUCUAGACACAUGAGGAUCACCCAUGUAUGUGUAUAGAAGGCGAUAUUAACAGCAUGUUACAUGCA | – | – | 40.2 nM | 16.7 nM
25 | GUAGAGUAAGGAUAUACAGAAUAGGAUAGAAUGGUUAGAAUGUAGAAGGUACAUGAGGAUCACCCAUGUAAUGU | 19.7 nM | 18.4 nM | – | –
26 | CAAAAGCUAGGAUAUGCCAAUUGUUCCUUAAGUCAAAAUAAACAUGAGGAUCACCCAUGUAGAAGGAGCCCAAC | 35.9 nM | 19.8 nM | – | –
27 | GGAUAGGACAGAGGAUAUGCGUGCUAGAGAUACUAGCAAAAUUUCCUCACAUGAGGAUCACCCAUGUAGAAGGCUGUCCUAUCG | 7.75 nM | 66.2 nM | – | –
28 | UAGAAGUCAGGAUAUGCAUGGCGGGACUUGCGUCGUGGCGUGCAGAAGGGACAUGAGGAUCACCCAUGUGGAGU | 179 nM | 230 nM | – | –

Row | Sequence | apparent Kd [1] | apparent Kd [2] | apparent Kd [3] | apparent Kd [4]
29 | UUUAGUUGCGGGCAGGAUAUGUAUUAAAAUACAUGAGGAUCACCCAUGUGCGGGUAUAACACCCGACAGAAGGGCCAAUCGCGAC | – | – | 322 nM | 33.3 nM
30 | UGUAUACAUGAGGAUCACCCAUGUAAGGAUAUGCUUUAUUAUUAUUAUUAUUAUUAUUGCAGAAGGUACAUUAU | 35.8 nM | 35.9 nM | – | –
31 | CCAGCGUAUGUGAGGAUAUGCUGGUCCUUGGAUCAGCAGAAGGCACAUGAGGAUCACCCAUGUGAUGACGUUGG | 50.9 nM | 287 nM | – | –
32 | AAUAACAGAGGAUAUACUAUUUUAUGUGUUUGUUAUUUUAAACAUGAGGAUCACCCAUGUAGAAGGCUGAAUAA | 24.3 nM | 22.1 nM | – | –
33 | AGCUGUGGCAGAGGAUAUACAAUCCUAAUCCAUUGCAAAUAGCGAUGGACAUGAGGAUCACCCAUGUAGAAGGCUGUCUCAGCA | 297 nM | 65.2 nM | – | –
34 | GGUACUCAAAGAGUACCAAUACGAACAUGAGGAUCACCCAUGUAGGAUAUGCUACUCAAAGAGUAGCAGAAGGAUAUGUGUCUA | 16.5 nM | 17.5 nM | – | –
35 | GGUUGACAAAGUCAACCUAUUCGAACAUGAGGAUCACCCAUGUAGGAUAUGCUACUCAAAGAGUAGCAGAAGGACAUGUGCCUU | 32.7 nM | 172 nM | – | –
36 | UUAUCUCAUGAGAAGGACAUGAGGAUCACCCAUGUAGGAUAUCAUGGGUCAGUGGAAUUGAAUCUUCGGAUUCAAUAACUCUAC | – | – | 72.5 nM | 11.9 nM
37 | GUGUACAGAGGAUAUAUAUGAGCUAGGAAACUAGCAAACUCACAUGAGGAUCACCCAUGUAGAAGGCUGUACAC | 29.4 nM | 156 nM | – | –
38 | ACGGCAAUCAGAGGAUAUGGUUACAUGAGGAUCACCCAUGUCAAGGGUCUAAUUAGGUAUAACUACCAGAAGGCUGAAGGCCUA | 56.1 nM | 94.8 nM | – | –
39 | GCAUCCAAUGUGAGGAUAUACCUCUGGAUACAGAGGUAGAAGGCACAUGAGGAUCACCCAUGUUACUAGGAUGC | 20.8 nM | 44.4 nM | – | –
40 | UAAACAUGAGGAUCACCCAUGUAAAGAUCGGUAGUAGAGAGUGAGGAUAUACUAAAUUUUAUGGAGUAGAAGGCACUGGGUUCU | – | – | 40.1 nM | 32.3 nM
41 | CUAUUUAGUGCCUCAUGUACAUGAGGAUCACCCAUGUUAACUUAGGAUAUAUUUAUAUUGUUAGAGUAGAAGGAAGUACUAUUU | 26.3 nM | 21.5 nM | – | –
42 | CAGGUAGACUGAGGAUAUACAUCUCUGGGCAAACCAGAGUAAAAUUCGACAUGAGGAUCACCCAUGUAGAAGGCAGUCUGCCUG | 17 nM | 24.1 nM | – | –
43 | UGGUACUAGGGAGGAUAUGGGAAGAUACAUGAGGAUCACCCAUGUUUAAGAAUGCCGAGAGGCAACUAGAAGGCCAUAGUACCU | – | – | 405 nM | 22 nM
44 | UGGUACUAGGGAGGAUAUGGGAAGAUACAUGAGGAUCACCCAUGUUUAAGAAUGCCGAGAGGCAACGAGAAGGCCCUAGUACCU | – | – | 793 nM | 132 nM
45 | UUAAAUCAUGUAGGAUAUGCAUGGCGAAGCUACGCAGAAGGACAUGAGGAUCACCCAUGUGCUAGCGACUGAGUACAGUUGCAA | 56.4 nM | 325 nM | – | –
46 | UUUUUACUUGCAGGAUAUGGAGACAUGAGGAUCACCCAUGUAUGAGGAGCUAAAUUAUGCUGUGGCCAGAAGGGUAUUGUUCUU | – | – | 66.6 nM | 58.8 nM
47 | AUGGGACAUGAGGAUCACCCAUGUUAGGAUAUCUCCUUAGUAACGAUCAGGCUAUAGGAGAGAAGGAACGGUCC | 258 nM | 272 nM | – | –
48 | GGAGCACACAUUAACAUGAGGAUCACCCAUGUCAAAAGACAUGAGGAUAUGGUUCCGAAAAGGAUCCAGAAGGCAUGGUGCUCC | – | – | 356 nM | 15.5 nM
49 | GUCAGCUCGUGAGGAUAUACAACACUGCUUCGGCAGUGUAUUAAGAUCACAUGAGGAUCACCCAUGUAGAAGGCACGCGCUGAU | 12.9 nM | 292 nM | – | –
50 | UACCUCUCAGGAUAUGAGCAGCAGGACAUGAGGAUCACCCAUGUUAUAUAGGGUCCUGGUUUAGAAGGGAGCGAAU | 26 nM | 28.1 nM | – | –
51 | UGCAGACGAGGAUAUGAUCAAUAAUACAUGAGGAUCACCCAUGUAAUACUGAUCCAUGGAUCAGAAGGCGUCUGCA | 16.7 nM | 22.9 nM | – | –
52 | GCCAUCUCAUGAGGAUAUGCUCCUGUUUCGGGAGCAGAAGGCAUGUCAUAAGACAUGAGGAUCACCCAUGUAGUUAAGAUGGCA | – | – | 256 nM | 11.3 nM
53 | UCUGCCGCCGUGAGGAUAUGCCCAAACAAACGCGGGCAGAAGGCACAUGAGGAUCACCCAUGUCCCGCGGUUUU | 19.6 nM | 36.3 nM | – | –
54 | AGUGGGCUAGGAUAUCGAUGAACUCACAUGAGGAUCACCCAUGUGUCUUUGGUGGGCGCACGAGAAGGAGUAAGAU | 40.4 nM | 43.3 nM | – | –
55 | GAUAUUUUUUGAGGAUAUUCAUACACUGUAUACGGAGAAGGCAAACAAUCAUGAGGACAUGAGGAUCACCCAUGUUGUGACCAU | – | – | 19.5 nM | 13.5 nM
